Activity calls are given as the source filed them.
Assays:
[1] = target: T1, Fatty-acid amide hydrolase 1 (Homo sapiens) (UniProt O00519); assay: Inhibition of FAAH in human brain at 10 uM in presence of FP-rhodamine by competitive activity-based protein profiling method; assay type: tissue-based
T1 sequence (whole entry): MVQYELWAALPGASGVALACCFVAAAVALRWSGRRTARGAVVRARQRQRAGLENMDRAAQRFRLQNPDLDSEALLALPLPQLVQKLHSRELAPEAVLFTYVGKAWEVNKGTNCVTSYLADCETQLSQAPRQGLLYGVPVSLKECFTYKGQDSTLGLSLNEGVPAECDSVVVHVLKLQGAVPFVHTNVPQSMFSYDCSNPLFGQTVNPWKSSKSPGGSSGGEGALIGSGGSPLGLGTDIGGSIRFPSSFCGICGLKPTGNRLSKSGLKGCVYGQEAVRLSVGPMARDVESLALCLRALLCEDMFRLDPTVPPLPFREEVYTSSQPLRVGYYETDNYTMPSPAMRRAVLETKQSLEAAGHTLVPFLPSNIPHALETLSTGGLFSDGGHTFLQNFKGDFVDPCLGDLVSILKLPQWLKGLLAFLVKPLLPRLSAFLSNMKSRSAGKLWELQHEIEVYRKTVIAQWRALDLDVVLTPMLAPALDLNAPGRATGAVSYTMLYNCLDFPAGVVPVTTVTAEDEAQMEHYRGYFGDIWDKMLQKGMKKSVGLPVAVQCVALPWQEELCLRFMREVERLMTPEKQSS
In short: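 Competitive ABPP on human and mouse brain, liver and heart proteomes (membrane and soluble fractions), exposed to compound at 10 or 100 μM or to DMSO. Serine hydrolases were then labeled with FP-rhodamine. Gels were read by fluorescence scanning, and loss of band labeling (FAAH or other hydrolases by kDa) was judged.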

[2] = target: T2, Fatty-acid amide hydrolase 1 (Rattus norvegicus, UniProt P97612); assay: Inhibition of rat FAAH assessed as kinact/Ki ratio incubated for 30 min in presence of glutamate dehydrogenase by 384-well format microplate reader assay
T2 sequence (P97612 whole entry): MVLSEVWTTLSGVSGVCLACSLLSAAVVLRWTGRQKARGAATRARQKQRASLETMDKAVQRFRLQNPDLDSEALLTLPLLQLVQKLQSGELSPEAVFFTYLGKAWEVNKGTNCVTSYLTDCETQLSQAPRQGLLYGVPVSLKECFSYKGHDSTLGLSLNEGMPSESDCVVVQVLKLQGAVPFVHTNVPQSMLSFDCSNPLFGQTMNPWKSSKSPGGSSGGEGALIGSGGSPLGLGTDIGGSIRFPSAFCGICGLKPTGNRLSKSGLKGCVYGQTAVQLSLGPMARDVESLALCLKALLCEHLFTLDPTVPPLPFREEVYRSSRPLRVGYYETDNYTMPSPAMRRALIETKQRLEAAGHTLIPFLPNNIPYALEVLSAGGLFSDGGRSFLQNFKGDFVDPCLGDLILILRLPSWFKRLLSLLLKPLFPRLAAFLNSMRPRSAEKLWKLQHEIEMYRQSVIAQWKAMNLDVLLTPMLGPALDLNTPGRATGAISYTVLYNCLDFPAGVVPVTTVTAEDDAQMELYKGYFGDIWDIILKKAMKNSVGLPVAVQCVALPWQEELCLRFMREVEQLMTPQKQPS

[3] = Ratio of drug concentration in rat brain to plasma at 1 mg/kg, po administered for 4 hrs by LC/MS analysis; assay type: ADME, organism-based; conditions: brain and plasma
In short: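 Male Sprague-Dawley rats received a single oral dose of 1 mg/kg. Plasma (ng/ml) and brain (ng/g tissue) drug levels were measured at 1, 2, 4, 8 and 24 h after dosing.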

[4] = Tmax in rat at 5 mg/kg, po measured upto 24 hrs by LC/MS analysis; assay type: ADME, organism-based; conditions: in vivo
Rattus norvegicus [5] = assay: Antihyperalgesic activity in CFA induced Sprague-Dawley rat assessed as inhibition of mechanical allodynia at 0.003 to 10 mg/kg, po measured for 4 hrs by von frey test; assay type: functional, organism-based; conditions: dose 0.003-10 mg/kg
In short: (§1)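 Male Sprague-Dawley rats (200–250 g) given 150 μl CFA (1 mg/ml in mineral oil) intraplantar in the hind paw. Mechanical paw withdrawal thresholds read with Von Frey hairs on day 5 postinjection. Dosed orally as nanocrystalline suspension in 2% polyvinylpyrrolidone/0.15% SDS in water, 10 ml/kg. PWTs taken 4 h postdose for dose-response, or at 1, 2, 4, 8, 24 h for time course.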

Rattus norvegicus [6] = assay: Antihyperalgesic activity in CFA induced Sprague-Dawley rat assessed as inhibition of mechanical allodynia at 0.1 mg/kg, po measured for 4 hrs by von frey test; assay type: functional, organism-based; in short: as §1
[7] = Plasma concentration in CFA induced Sprague-Dawley rat at 0.1 mg/kg, po by LC/MS analysis; assay type: ADME, organism-based; conditions: in vivo
[8] = target: T3, Fatty-acid amide hydrolase 1 (Rattus norvegicus) (UniProt P97612); assay: In vivo inhibition of FAAH in CFA induced Sprague-Dawley rat plasma at 1 mg/kg, po measured for 1 to 24 hrs; assay type: functional, organism-based; conditions: time 1-24 hrs
T3 sequence (whole entry): T2 sequence (P97612 whole entry)

Rattus norvegicus [9] = assay: Antihyperalgesic activity in MIA induced Sprague-Dawley rat assessed as increased joint compression thresholds at 0.3 to 3 mg/kg, po administered for 1 day and measured after 2 to 4 hrs; assay type: functional, organism-based; conditions: dose 0.3-3 mg/kg
In short: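 Male Sprague-Dawley rats (220–270 g), isoflurane-anesthetized, given 2 mg MIA in 0.9% saline (50 μl) intra-articular into the knee. From day 14, oral dosing at 10 ml/kg once daily for 3 days in 4% 2-hydroxypropyl-β-cyclodextrin/1% ethanol in 0.01 M HCl. Celecoxib 30 mg/kg in 0.5% methylcellulose twice daily. Joint compression threshold by digital Randall-Selitto at 2 and 4 h postdose on days 1 and 3; n = 10/group.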

Mus musculus [10] = assay: Antinociceptive activity in C57BL6/J mouse assessed as increased tail withdrawal latency at 1 to 10 mg/kg, po administered for 4 hrs; assay type: functional, organism-based; conditions: dose 1-10 mg/kg
In short: (§2)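 Male C57BL/6J mice, 7 weeks old, n = 8/group, dosed orally at 1 or 10 mg/kg in PEG 300 (4 ml/kg). Tetrad tested 4 h postdose: locomotor activity, tail-immersion thermal nociception, catalepsy (assessed 60 s), body temperature. Means ± S.E.M. versus vehicle.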

Mus musculus [11] = assay: Antinociceptive activity in C57BL6/J mouse assessed as effect in locomotive activity at 1 to 10 mg/kg, po administered for 4 hrs; assay type: functional, organism-based; conditions: dose 1-10 mg/kg; in short: as §2
Mus musculus [12] = assay: In vivo inhibition of rhodamine-azide tagged FAAH expressed in mouse brain at 1 mg/kg, po by CC-ABPP method based in-gel fluorescence scanning analysis; assay type: functional, organism-based
Mus musculus [13] = assay: In vivo inhibition of rhodamine-azide tagged FAAH expressed in mouse brain at 10 mg/kg, po by CC-ABPP method based in-gel fluorescence scanning analysis; assay type: functional, organism-based

inhibition [1]: Active | IC50 [2]: 11.1 nM | Kp at 4 h [3]: 1.6 | Tmax [4]: 2 h | concentration [7]: 34.7 nM | inhibition [8]: Active
Compound: O=C(Nc1cccnn1)N1CCC(=Cc2cccc(Oc3ccc(C(F)(F)F)cn3)c2)CC1
Activity (Rattus norvegicus [5]): Active | Activity (Rattus norvegicus [6]): Active | Activity (Rattus norvegicus [9]): Active | Activity (Mus musculus [10]): Toxic | Activity (Mus musculus [11]): Non-Toxic | inhibition (Mus musculus [12]): Active | inhibition (Mus musculus [13]): Active
